MEKK2wt PB1 HTS: modulators of MEK5 binding to wildtype MEKK2, primary screen, biochemical, multiplex bead flow cytometry, Alexa488-MEK5; binding response (% of control), % at 10 µM; Alexa488-MEK5 binding to MEKK2 WT; actives lie on both sides; 1.1% of 290,000 active; Mitogen-activated protein kinase kinase kinase 2 (Homo sapiens), Q9Y2U5; in the data active = binding response below about 67% or above about 130%
T cruzi repl: inhibitors of intracellular T. cruzi growth, primary screen, luminescence, NIH3T3 host cells; T. cruzi beta-gal in NIH3T3, 90 h; 1.4% of 300,000 active; inhibition, % (no concentration beside the values);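 active = mean inhibition across valid replicates above about 55%, limit read from the data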;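 note: signal also drops with host cell toxicity which is not excluded here; 0% = plate median of DMSO wells and 100% = zero luminescence signal; higher percent means less beta-gal luminescence so fewer parasites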
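Test system: β-gal T. cruzi (Tulahuen C4) inside NIH/3T3 cells / Quantity: 5,000 cells/well / Measured by: luminescence from GalScreen with 0.05% NP40, read after 60 min / Medium: DMEM plus 2% FBS / Measure: parasite load inhibition, % / Reagent: Tulahuen C4 trypomastigotes, 5000/well / Schedule: co-culture of at least 90 h after 3 h attachment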
DNA FID counter: compounds displacing fluorescent DNA intercalator, primary screen, artefact control for HCV NS3 helicase inhibitor project, biochemical, FID fluorescence; DNA fluorescent intercalator displacement; inhibition, % at 7.9 µM; 0.17% of 290,000 active; in the data active = inhibition above about 37%;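 note: 0% = vehicle and 100% = reference compound; higher means more ethidium bromide displaced from hairpin DNA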
MEKK2 mut-MEK5: MEK5 binding signal on mutant MEKK2 PB1, primary screen, biochemical, multiplex bead flow cytometry, Alexa488-MEK5; 0.35% of 290,000 active; Alexa488-MEK5 binding to MEKK2 mutant; percent response, % at 10 µM; AID 1530, 2009; in the data active = percent response above about 24%, passing the limit was not always enough
HCV NS3 hel inh: inhibitors of HCV NS3 helicase, primary screen, biochemical, Cy5 molecular beacon fluorescence; Hepatitis C virus NS3 helicase; NS3 helicase DNA unwinding; inhibition, % at 10.9 µM; 0.56% of 290,000 active; AID 1800, 2009;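 active = inhibition above the mean of all tested compounds plus 3 SD, set per campaign, cut at about 35% in these data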;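 note: 0% = DMSO wells and 100% = thioflavine S control wells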
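Material: hepatitis C virus NS3 helicase domain fragment enzyme; measured by: Cy5 fluorescence, 0 and 60 min reads; control set: DMSO and thioflavine S; incubation: 60 min unwinding reaction at 25 °C after ATP addition; read-out basis: % inhibition from 60/0 min fluorescence ratio, DMSO 0%, thioflavine S 100%; repeats: singlicate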
MEKK3 PB1 HTS: modulators of MEKK3-MEK5 PB1 binding, primary screen, biochemical, wildtype MEKK3, multiplex bead flow cytometry, Alexa488-MEK5. Mitogen-activated protein kinase kinase kinase 3 (Homo sapiens), Q99759. bead-based flow cytometry, Alexa488-MEK5 binding to MEKK3; actives lie on both sides; 0 = blocked by unlabeled MEK5, 100 = vehicle. binding response (% of control), % at 10 µM. 1.4% of 290,000 active;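 active = binding response more than 3 SD above or below the average of its plate-row segment, actives on both sides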;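 note: Alexa488 bead fluorescence after subtracting the streptavidin-only scavenger bead signal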
Target sequence (Q99759 whole entry, looked up): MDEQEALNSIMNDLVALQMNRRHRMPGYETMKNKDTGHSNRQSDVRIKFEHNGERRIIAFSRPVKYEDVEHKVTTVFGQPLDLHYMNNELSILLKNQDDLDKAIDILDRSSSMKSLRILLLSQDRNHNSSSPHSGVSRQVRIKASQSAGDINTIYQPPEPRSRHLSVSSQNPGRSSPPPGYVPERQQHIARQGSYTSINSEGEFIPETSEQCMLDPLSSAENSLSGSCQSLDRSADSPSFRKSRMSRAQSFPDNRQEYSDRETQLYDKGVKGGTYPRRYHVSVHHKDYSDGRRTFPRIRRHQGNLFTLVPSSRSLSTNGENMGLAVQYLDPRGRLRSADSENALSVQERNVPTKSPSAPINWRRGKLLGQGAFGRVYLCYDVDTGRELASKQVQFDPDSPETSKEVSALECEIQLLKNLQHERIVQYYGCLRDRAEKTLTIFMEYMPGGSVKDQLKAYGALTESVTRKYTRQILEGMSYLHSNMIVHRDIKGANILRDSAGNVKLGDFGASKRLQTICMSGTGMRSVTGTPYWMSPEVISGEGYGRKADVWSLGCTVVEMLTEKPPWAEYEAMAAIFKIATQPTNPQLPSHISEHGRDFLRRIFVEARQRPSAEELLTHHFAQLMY
MEKK2wt confirm: modulators of MEK5 binding to wildtype MEKK2, confirmation, biochemical, single concentration, multiplex bead flow cytometry | shares compounds with MEKK3 PB1 HTS | Alexa488-MEK5 binding to MEKK2 WT; actives lie on both sides | binding response (% of control), % at 10 µM | 2.4% of 5,900 active | AID 1892, 2009; in the data active = binding response below about 16% or above about 210%; inactive = in between
MEKK2mut confirm: mutant MEKK2 PB1-MEK5 binding signal retest – biochemical, single concentration, multiplex bead flow cytometry, confirmation. percent response, % at 10 µM. shares compounds with MEKK3 PB1 HTS. 2% of 5,900 active. Alexa488-MEK5 binding to MEKK2 mutant; in the data active = percent response mostly above about 71%, no sharp cut-off; inactive = mostly below about 38%;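 note: higher means compound restores mutant binding toward wildtype level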
MEKK3-MEK5 inh: MEKK3 wild-type PB1 binding to MEK5, inhibitors, confirmation, biochemical, bead multiplex flow cytometry, single concentration, wildtype; shares compounds with MEKK3 PB1 HTS; Alexa488-MEK5 binding to MEKK3; active compounds read low; binding response (% of control), % at 10 µM; 1.8% of 5,900 active; AID 1894, 2009;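 active = binding response below 72% of control, or above a set upper limit, though filed actives all read lower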;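 note: 100% = DMSO only wells and 0% = binding blocked by excess unlabeled MEK5; lower values mean stronger disruption of MEK5 binding to MEKK3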
Active calls of the source: *; [ ] = remark or other dose. Hits are enriched below; roughly 4.1% of the tested compounds scored in any of these assays.

For Cc1ccc(Cl)c(OC(=O)c2ccc(N3CCOCC3)c([N+](=O)[O-])c2)c1 the results were MEKK2wt PB1 HTS 109, T cruzi repl -16, DNA FID counter -5, MEKK2 mut-MEK5 1, HCV NS3 hel inh 32, MEKK3 PB1 HTS 137*, MEKK2wt confirm 99, MEKK2mut confirm -2 and MEKK3-MEK5 inh 104.
For COCCNC(=O)c1c(NC(=O)c2nc(SC)ncc2Cl)sc2c1CCCC2 the results were MEKK2wt PB1 HTS 82, T cruzi repl 17, DNA FID counter -3, MEKK2 mut-MEK5 -10, HCV NS3 hel inh 2, MEKK3 PB1 HTS 82*[inhibitor], MEKK2wt confirm 106, MEKK2mut confirm 4 and MEKK3-MEK5 inh 104.
Screening Cc1cc(C)nc(SCc2cc(=O)c(OC(=O)c3ccc(Br)o3)co2)n1 returned MEKK2wt PB1 HTS 109, T cruzi repl -4, DNA FID counter -2, MEKK2 mut-MEK5 1, HCV NS3 hel inh 2, MEKK3 PB1 HTS 128*, MEKK2wt confirm 100, MEKK2mut confirm -8 and MEKK3-MEK5 inh 99.
CCOC(=O)C1=C(N)OC2=C(C(=O)CC(C)(C)C2)C1c1ccc(CC)s1 (stereo not drawn) was read as MEKK2wt PB1 HTS 41*[inhibitor], T cruzi repl -3, DNA FID counter -5, MEKK2 mut-MEK5 -15, HCV NS3 hel inh 0, MEKK3 PB1 HTS 40*[inhibitor], MEKK2wt confirm 95, MEKK2mut confirm -4 and MEKK3-MEK5 inh 102.
For CSCCC(=O)N1CCC(n2nccc2NC(=O)CCCc2ccccc2)CC1 the results were MEKK2wt PB1 HTS 100, T cruzi repl -12, DNA FID counter -39, MEKK2 mut-MEK5 7, HCV NS3 hel inh 21 and MEKK3 PB1 HTS 99.
CN1CCS/C1=C\C=C1/SC(=S)N(CC(=O)O)C1=O was read as MEKK2wt PB1 HTS 101, T cruzi repl 8, DNA FID counter 11, MEKK2 mut-MEK5 0, HCV NS3 hel inh 8 and MEKK3 PB1 HTS 112.
Cc1ccc2[nH]c3c(NCCN4CCOCC4)ncnc3c2c1 was read as T cruzi repl 7, DNA FID counter 23 and HCV NS3 hel inh 2.
For Cc1ccc([N+](=O)[O-])cc1N(CC(=O)NC1CCCC1)S(C)(=O)=O the results were MEKK2wt PB1 HTS 75, T cruzi repl 7, DNA FID counter -8, MEKK2 mut-MEK5 -7, HCV NS3 hel inh -8, MEKK3 PB1 HTS 73*[inhibitor], MEKK2wt confirm 103, MEKK2mut confirm -2 and MEKK3-MEK5 inh 104.
For COc1ccc(OCC(=O)N2c3ccc(C)cc3C3CN(C)CCC32)cc1 (stereo not drawn) the results were MEKK2wt PB1 HTS 112, T cruzi repl -5, DNA FID counter 7, MEKK2 mut-MEK5 -1, HCV NS3 hel inh 5 and MEKK3 PB1 HTS 82.
